Assay: Toxicity liver stage against HepG2, at 10uM
Assay type: cell-based
Set-up: test concentration 10 uM, cell line HepG2-A16-CD81EGFP
Conditions: human, HepG2-A16-CD81EGFP cells; read-out: INHIBITION
How it was run: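 Uninfected HepG2-A16-CD81EGFP cells, 3 × 10^3 per well, 1536-well, plated on prespotted compound at 10 μM final, parasite-free screening media added to match infected plates; puromycin 10 μM positive, DMSO 0.5% negative; run in parallel with 48 h PbLuc assay at 37 °C, 5% CO2; viability by CellTiter-Glo luminescence, normalized to controls.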
`COc1ccc(-c2noc([C@@H](C)NC(=O)CC(C)C)c2C(=O)O)cc1` showed a cytotoxicity at 10 µM of 2.05%.
`O=C(Cc1cc(-c2ccc3c(c2)OCO3)on1)NC1CCCC1` gave a cytotoxicity at 10 µM of -2.34%.
`Cc1nnsc1C(=O)NCC1CCN(c2ccccn2)CC1` showed a cytotoxicity at 10 µM of 11.9%.
Compound `COCC(C)NC(=O)c1nnn(-c2ccc(F)cc2)n1` (stereo unspecified) has a cytotoxicity at 10 µM of -20.6%.
Work on `COCCO[C@@H]1CCN(c2cc(OC)ncn2)[C@H]1Cc1cnn(C)c1` yielded a cytotoxicity at 10 µM of -142%.
With `CCC(=O)N1CCC(c2ncc(C(=O)Nc3ccccc3)c(C)n2)C1` (stereo unspecified) the cytotoxicity at 10 µM was 6.96%.
Compound `CN(C)Cc1cccc(-c2cccnc2C(=O)NCc2ccccn2)c1` has a cytotoxicity at 10 µM of 5.39%.
Compound `COc1cc(CCC(=O)N2CCC(c3cncc(C)n3)CC2)on1` has a cytotoxicity at 10 µM of 4.46%.
In the case of `Cc1c[nH]nc1C1CN(c2ncccn2)CCO1` (stereo unspecified), the cytotoxicity at 10 µM is reported as 4.37%.
With `Cc1cc(C)n(C2CCN(S(=O)(=O)N3CCOCC3)CC2)n1` the cytotoxicity at 10 µM was 3.88%.
For `O=C(O)c1ccc(=O)n(CC(c2ccc(F)cc2)N2CCCCCC2)c1` (stereo unspecified), the cytotoxicity at 10 µM was 1.31%.
Compound `CNC(=O)C1(CCCc2ccccn2)CN(Cc2coc(C)n2)C1` has a cytotoxicity at 10 µM of 8.62%.
In the case of `O=C(O)c1ccccc1-n1cnc(CN2CCCCCC2)c1`, the cytotoxicity at 10 µM is reported as -8.94%.
For `CCCn1cc(C(=O)NCc2nnc(-c3ccc(C)nc3)o2)c(C)n1`, the cytotoxicity at 10 µM was -0.277%.
Compound `Cn1ccc(C(=O)N2CCCC(c3cc4cccnc4c(O)n3)C2)n1` (stereo unspecified) has a cytotoxicity at 10 µM of 4.53%.
Work on `COc1ccc2[nH]cc(C(=O)N3C[C@@H](O)[C@H](NS(C)(=O)=O)C3)c2c1` yielded a cytotoxicity at 10 µM of -9.26%.
Work on `Cc1cccc(N2CCOC(C(=O)O)C2)c1` (stereo unspecified) yielded a cytotoxicity at 10 µM of -8.89%.
`CN(C)[C@@H]1CN(C(=O)c2ccc3ccccc3n2)C[C@H]1O` gave a cytotoxicity at 10 µM of -22.5%.
Compound `CNc1cncc(C2CCCN2S(=O)(=O)c2cccc(F)c2)n1` (stereo unspecified) has a cytotoxicity at 10 µM of -15.3%.
`O=C(CN1CCCC1)N1CCCC(c2cc(=O)n3c(n2)CCCCC3)C1` (stereo unspecified) showed a cytotoxicity at 10 µM of -13.7%.
With `CN1CCN(c2ncc(-c3cnccn3)c([C@H]3CCCO3)n2)CC1` the cytotoxicity at 10 µM was -20%.
Work on `Cc1cc2c(=O)n3c(nc2s1)CCN(C(=O)c1cn(C)nc1C)CC3` yielded a cytotoxicity at 10 µM of -22.6%.
Work on `O=C(Cn1cccnc1=O)NC(Cc1ccsc1)c1cccnc1` (stereo unspecified) yielded a cytotoxicity at 10 µM of -25.7%.
`CCc1cnc(CNC(=O)NC2CC(C)(C)OC2(C)C)s1` (stereo unspecified) showed a cytotoxicity at 10 µM of 10.3%.
With `CCCn1nc2c(cc1=O)CN(CC1CCCCO1)CC2` (stereo unspecified) the cytotoxicity at 10 µM was 12.5%.
In the case of `CN(C)C(=O)c1ccc(-c2cscn2)cc1`, the cytotoxicity at 10 µM is reported as 1.53%.
`Cc1nc(CN2CCN(c3cncc(Cl)n3)CC2)no1` gave a cytotoxicity at 10 µM of 6.45%.
`Cc1noc(C)c1Cc1nc(C2CC2)no1` gave a cytotoxicity at 10 µM of 5.42%.
For `CN(Cc1ccc(F)c2cccnc12)C1CCS(=O)(=O)C1` (stereo unspecified), the cytotoxicity at 10 µM was 5.93%.
With `CCOc1ccc(Cl)c(C(=O)NC(C)C(N)=O)n1` (stereo unspecified) the cytotoxicity at 10 µM was 7.53%.
For `CC(C)N(C)S(=O)(=O)N(Cc1cccs1)Cc1cccs1`, the cytotoxicity at 10 µM was -45.2%.
For `CN(Cc1c(F)cccc1Cl)C(=O)c1cnn(CCN2CCOCC2)c1`, the cytotoxicity at 10 µM was -4.2%.
Work on `Cc1nn(C)c(Cl)c1C1CCCN1CC(=O)NC1CCCCC1` (stereo unspecified) yielded a cytotoxicity at 10 µM of 7.09%.
In the case of `COCCCS(=O)(=O)N1CCN(c2cccc(O)c2)CC1`, the cytotoxicity at 10 µM is reported as 4.42%.
With `COc1c(C2CCCN2C(=O)c2sccc2C#N)c(C)nn1C` (stereo unspecified) the cytotoxicity at 10 µM was 3.33%.
`Cc1ccc(C)c(NC(=O)Cn2nc(C)c(C#N)c2N)c1` gave a cytotoxicity at 10 µM of -4.57%.
With `CCc1noc(CC)c1CC(=O)N1CCCC(N2CCCCC2)C1` (stereo unspecified) the cytotoxicity at 10 µM was -15.3%.
Work on `Cc1nc(CNC(C(=O)N2CCOCC2)C(C)C)no1` (stereo unspecified) yielded a cytotoxicity at 10 µM of 5.76%.
Compound `Cc1cc(CN2CC[C@H]3OCC[C@@]3(C(=O)N3CCOCC3)C2)no1` has a cytotoxicity at 10 µM of 7.93%.
In the case of `CS(=O)(=O)NC[C@]12COC[C@H]1CN(C(=O)C1CCSCC1)C2`, the cytotoxicity at 10 µM is reported as -112%.
For `CN1C(=O)CC(c2cnn(C)c2)C12CCN(C(=O)c1ccno1)CC2` (stereo unspecified), the cytotoxicity at 10 µM was -74.1%.
For `Cc1cccc(N2CC3(CCN(C(=O)NC(C)C)C3)CC2=O)c1` (stereo unspecified), the cytotoxicity at 10 µM was -3.7%.
`CCCN(Cc1cccnc1)C(=O)C1CCNC1` (stereo unspecified) showed a cytotoxicity at 10 µM of 8.97%.
`COCCN(C)Cc1cn(C)nc1-c1ccc2c(c1)OCCO2` gave a cytotoxicity at 10 µM of -0.65%.
Work on `CN(Cc1ccon1)C(=O)CN1C(=O)OC(C)(C)C1=O` yielded a cytotoxicity at 10 µM of -108%.
`Cc1ccc2nc(C(=O)N3CC(c4cccnc4)C3)cn2c1` showed a cytotoxicity at 10 µM of -7.5%.
Compound `COCCCC1(C(=O)O)CCCN(Cc2ccccc2C)C1` (stereo unspecified) has a cytotoxicity at 10 µM of -4.58%.
`Cc1nc(N(C)C)nc(-c2cccc(-c3ccn(CCCO)n3)c2)c1C` showed a cytotoxicity at 10 µM of -6.51%.
Work on `CN(CCCN1CCCCCC1)C(=O)c1ccccc1NCC(=O)O` yielded a cytotoxicity at 10 µM of -4.84%.
With `O=c1c2cccnc2ccn1Cc1nccn1C1CC1` the cytotoxicity at 10 µM was -4.87%.
For `Cc1ccsc1[C@@H]1CCN(C(=O)CCc2cc(O)no2)C[C@H]1O`, the cytotoxicity at 10 µM was -4.73%.
For `CCc1nn(C)c(Cl)c1CN1CCCC2(C1)CN(C)C(=O)O2` (stereo unspecified), the cytotoxicity at 10 µM was 5.44%.
For `CC(Cc1cnccn1)NC(=O)COc1ccc(F)cc1F` (stereo unspecified), the cytotoxicity at 10 µM was -44.4%.
For `COCCN(Cc1sccc1C)c1nc(C)nc2sccc12`, the cytotoxicity at 10 µM was -131%.
In the case of `COc1ccc(-c2cccc(-c3ccn(CCN(C)C)n3)c2)nn1`, the cytotoxicity at 10 µM is reported as -1.39%.
Compound `CN1CCN(Cc2ccccc2Oc2ccc(C(N)=O)cn2)CC1` has a cytotoxicity at 10 µM of -23.6%.
Compound `COc1cccc(OCc2cc(C(=O)NC[C@@H]3CCCN3)n[nH]2)c1` has a cytotoxicity at 10 µM of 0.732%.
In the case of `CCc1nc(C)sc1CN1C[C@@H](C)[C@@](C)(O)C1`, the cytotoxicity at 10 µM is reported as -1.47%.
`CN(Cc1ccccc1)C(=O)CCN1CCC2(CC1)[C@H](O)C[C@@H]2O` gave a cytotoxicity at 10 µM of -7.55%.
In the case of `O=C(COc1cccnc1)NCc1nncn1C1CCCCC1`, the cytotoxicity at 10 µM is reported as 3.46%.
`CCCOC(C)C(=O)NCc1cc2n(n1)CCCN(C1CCCCC1)C2` (stereo unspecified) gave a cytotoxicity at 10 µM of 2.5%.
`CCC(Cn1ccnc1)n1cnc2c(C)csc2c1=O` (stereo unspecified) gave a cytotoxicity at 10 µM of -4.34%.
`COCCOC1CCN(C(C(=O)O)c2ccc3c(c2)OCO3)CC1` (stereo unspecified) gave a cytotoxicity at 10 µM of 9.07%.
In the case of `Cc1c(F)cc(C(=O)O)cc1S(=O)(=O)Nc1ccc(C#N)cc1`, the cytotoxicity at 10 µM is reported as -6.04%.
Compound `CC(C)c1nn(C)c(N(C)C)c1CNCc1cccnc1N(C)C` has a cytotoxicity at 10 µM of -8.66%.
Work on `CNC(=O)CCCNCc1c(C)nn(C)c1N(C)C` yielded a cytotoxicity at 10 µM of -8.18%.
In the case of `Cc1cc(C(=O)NCc2ccnc(N3CCN(C)CC3)c2)c(C)s1`, the cytotoxicity at 10 µM is reported as -10.7%.
Compound `CCC1CCCN(C(=O)Cc2csc(-c3ncccn3)n2)C1` (stereo unspecified) has a cytotoxicity at 10 µM of -5.15%.
Work on `COc1ccc(OC)c(C(O)CN2CC(n3cccn3)C2)c1` (stereo unspecified) yielded a cytotoxicity at 10 µM of -8.42%.
`NC(=O)c1ccc(S(=O)(=O)NC2CCN(Cc3ccccc3)C2=O)cc1` (stereo unspecified) showed a cytotoxicity at 10 µM of -9.96%.
`NCCC(=O)Nc1ccc(-c2ccccc2)cc1` gave a cytotoxicity at 10 µM of -1.81%.
Work on `c1ccc(CN2CC[C@@H]3O[C@H](COCc4ccncc4)CC[C@@H]32)nc1` yielded a cytotoxicity at 10 µM of 3.5%.
In the case of `O=C(c1ccncc1F)N1C[C@@H]2OCCN(CC3CC3)[C@@H]2C1`, the cytotoxicity at 10 µM is reported as -141%.
`Cc1ncsc1CN1C[C@@H]2COC[C@]2(CNC(=O)c2ccco2)C1` gave a cytotoxicity at 10 µM of -73.8%.
In the case of `COCCN1C2(CCN(Cc3nccs3)C2)c2ccccc2S1(=O)=O` (stereo unspecified), the cytotoxicity at 10 µM is reported as -65.7%.
Compound `Cc1ccc(C(=O)N2Cc3c(CN(C)C)nn(C)c3C2)cc1C` has a cytotoxicity at 10 µM of 1.77%.
Compound `CN(C)C(=O)CN1CC[C@@H]2O[C@@H](COCc3cccnc3)CC[C@@H]21` has a cytotoxicity at 10 µM of -67.2%.
`COCC1CC2(CCN(Cc3ccco3)CC2)CN1C(C)C` (stereo unspecified) showed a cytotoxicity at 10 µM of 0.0448%.
With `COc1ccc(OC)c(CN2CCc3nc4ccsc4c(=O)n3CC2)c1` the cytotoxicity at 10 µM was 43.5%.
Work on `Cc1nc(CN2CCO[C@H]3[C@@H](OCc4cccnc4)CC[C@@H]32)cs1` yielded a cytotoxicity at 10 µM of -0.587%.
For `CN(C)C(c1ccccn1)C1CCC(CNC(=O)C2CCCC2)CC1` (stereo unspecified), the cytotoxicity at 10 µM was 10.5%.

— ChEMBL document CHEMBL4513216, “Probing the Open Global Health Chemical Diversity Library for Multistage-Active Starting Points for Next-Generation Antimalarials” (ACS Infect Dis, 2020)
